Laboratory results from ChEMBL document CHEMBL3091449, “Synthesis and antimicrobial profile of N-substituted imidazolium oximes and their monoquaternary salts against multidrug resistant bacteria” (2013).
≈ marks a conversion by molar mass, not a printed value.

Key:
Assay type in all cases: functional
Aspergillus fumigatus = test: Antifungal activity against Aspergillus fumigatus FNSST 3833 assessed as diameter of zone of inhibition at 250 ug/disc after 72 hrs by disc diffusion method; details: FNSST 3833, 72 h, read-out: DIZ
In short: (§1)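 Fungi were grown overnight at 30 °C in Sabouraud dextrose broth to 10^4 cfu/mL, and 100 µL was spread on Sabouraud dextrose agar. 6 mm discs carried 250 µg (25 µL of a 10 mg/mL stock in 96% ethanol), with ethanol as the negative control. Incubation was at 30 °C for 48 h (yeast) or 72 h (molds). Zone diameter was read including the disc, in triplicate, mean ± SE.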

Clostridium perfringens [1] = test: Antibacterial activity against Clostridium perfringens FNSST 4999 assessed as diameter of zone of inhibition at 250 ug/disc after 24 hrs by disc diffusion method; details: FNSST 4999, 24 h, read-out: DIZ
In short: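 Disc diffusion per CLSI: 100 µL of 10^6 cfu/mL bacterial suspension spread on Mueller Hinton agar. 6 mm discs loaded with 25 µL of 10 mg/mL compound stock in 96% ethanol (250 µg/disc); ethanol as negative control. Incubated 24 h at 37 °C. Inhibition zone diameter measured in mm including the disc, triplicate, reported as mean ± SE.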

Pseudomonas aeruginosa [2] = test: Antibacterial activity against Pseudomonas aeruginosa FNSST 982 assessed as diameter of zone of inhibition at 250 ug/disc after 24 hrs by disc diffusion method; details: FNSST 982, 24 h, read-out: DIZ
In short: (§2)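 Bacteria were grown overnight at 37 °C in TSB to about 10^6 cfu/mL, and 100 µL was spread on Mueller Hinton agar. Sterile 6 mm discs were each loaded with 25 µL of a 10 mg/mL stock in 96% ethanol, giving 250 µg/disc. Ethanol served as the negative control. Plates were incubated 24 h at 37 °C. Inhibition zone diameter was measured including the disc, in triplicate, as mean ± SE.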

Klebsiella pneumoniae [3] = test: Antibacterial activity against Klebsiella pneumoniae FNSST 011 after 18 to 24 hrs by two-fold broth microdilution assay
In short: (§3)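 CLSI two-fold broth microdilution was used. Compounds were dissolved in DMSO, brought to 10 mg/mL in medium, then serially diluted in Mueller Hinton broth over 400–0.09 µg/mL. Overnight MHB cultures were diluted to 10^6 CFU/mL, and 10 µL was added per well. Plates were incubated 18–24 h at 37 °C, then 0.2 mg/mL INT was added for 30 min at 37 °C. MIC was the lowest concentration with no visible growth or pink colour, triplicate.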

Aeromonas hydrophila [4] = test: Antibacterial activity against Aeromonas hydrophila FNSST 014 after 18 to 24 hrs by two-fold broth microdilution assay; in short: as §3
Staphylococcus aureus [5] = test: Antibacterial activity against Staphylococcus aureus ATCC 25923 after 18 to 24 hrs by two-fold broth microdilution assay; in short: as §3
Pseudomonas aeruginosa [6] = test: Ratio of gentamicin MIC to compound MIC for Pseudomonas aeruginosa FNSST 982
Klebsiella pneumoniae [7] = test: Antibacterial activity against Klebsiella pneumoniae FNSST 011 assessed as diameter of zone of inhibition at 250 ug/disc after 24 hrs by disc diffusion method; details: FNSST 011, 24 h, read-out: DIZ; in short: as §2
Bacillus cereus [8] = test: Antibacterial activity against Bacillus cereus ATCC 11778 assessed as diameter of zone of inhibition at 250 ug/disc after 24 hrs by disc diffusion method; details: ATCC 11778, 24 h, read-out: DIZ; in short: as §2
Enterococcus faecalis [9] = test: Antibacterial activity against Enterococcus faecalis ATCC 29212 assessed as diameter of zone of inhibition at 250 ug/disc after 24 hrs by disc diffusion method; details: ATCC 29212, 24 h, read-out: DIZ; in short: as §2
Aeromonas hydrophila [10] = test: Antibacterial activity against Aeromonas hydrophila FNSST 014 assessed as diameter of zone of inhibition at 250 ug/disc after 24 hrs by disc diffusion method; details: FNSST 014, 24 h, read-out: DIZ; in short: as §2
Candida albicans = test: Antifungal activity against Candida albicans ATCC 10231 assessed as diameter of zone of inhibition at 250 ug/disc after 48 hrs by disc diffusion method; details: ATCC 10231, 48 h, read-out: DIZ; in short: as §1
Escherichia coli [11] = test: Antibacterial activity against Escherichia coli FNSST 982 assessed as diameter of zone of inhibition at 250 ug/disc after 24 hrs by disc diffusion method; details: FNSST 982, 24 h, read-out: DIZ; in short: as §2
Staphylococcus aureus [12] = test: Antibacterial activity against Staphylococcus aureus ATCC 25923 assessed as diameter of zone of inhibition at 250 ug/disc after 24 hrs by disc diffusion method; details: ATCC 25923, 24 h, read-out: DIZ; in short: as §2
Bacillus cereus [13] = test: Antibacterial activity against Bacillus cereus ATCC 11778 after 18 to 24 hrs by two-fold broth microdilution assay; in short: as §3
Pseudomonas aeruginosa [14] = test: Antibacterial activity against Pseudomonas aeruginosa FNSST 982 after 18 to 24 hrs by two-fold broth microdilution assay; in short: as §3
Escherichia coli [15] = test: Antibacterial activity against Escherichia coli FNSST 982 after 18 to 24 hrs by two-fold broth microdilution assay; in short: as §3
Clostridium perfringens [16] = test: Antibacterial activity against Clostridium perfringens FNSST 4999 after 18 to 24 hrs by two-fold broth microdilution assay
In short: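 CLSI two-fold broth microdilution. Compounds dissolved in DMSO, 10 mg/mL stock, serially diluted to 400–0.09 µg/mL in Mueller Hinton broth. Wells inoculated with 10^6 CFU/mL bacteria and incubated 18–24 h at 37 °C. 0.2 mg/mL INT added for 30 min. MIC taken as the lowest concentration with no visible growth or pink colour. Triplicate.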

Enterococcus faecalis [17] = test: Antibacterial activity against Enterococcus faecalis ATCC 29212 after 18 to 24 hrs by two-fold broth microdilution assay; in short: as §3
Talaromyces funiculosus = test: Antifungal activity against Penicillium funiculosum FNSST 3724 assessed as diameter of zone of inhibition at 250 ug/disc after 72 hrs by disc diffusion method; details: FNSST 3724, 72 h, read-out: DIZ; in short: as §1

**Q.** How did the zone of inhibition at 250 µg/disc (Aspergillus fumigatus) turn out when `O/N=C/c1nccn1Cc1ccccc1` was run?
**A.** 11.5 mm

**Q.** And the zone of inhibition at 250 µg/disc (Clostridium perfringens [1])?
**A.** 15.9 mm

**Q.** And the zone of inhibition at 250 µg/disc (Pseudomonas aeruginosa [2])?
**A.** 17.9 mm

**Q.** And the MIC (Klebsiella pneumoniae [3])?
**A.** 25 µg/mL (≈ 124 µM)

**Q.** What about the MIC (Aeromonas hydrophila [4]) of the same compound?
**A.** 25 µg/mL (≈ 124 µM)

**Q.** What about the MIC (Staphylococcus aureus [5]) of the same compound?
**A.** 6.25 µg/mL (≈ 31.1 µM)

**Q.** What about the Ratio (Pseudomonas aeruginosa [6]) of the same compound?
**A.** 5

**Q.** What about the zone of inhibition at 250 µg/disc (Klebsiella pneumoniae [7]) of the same compound?
**A.** 15.8 mm

**Q.** And the zone of inhibition at 250 µg/disc (Bacillus cereus [8])?
**A.** 17.5 mm

**Q.** What about the zone of inhibition at 250 µg/disc (Enterococcus faecalis [9]) of the same compound?
**A.** 14.9 mm

**Q.** And the zone of inhibition at 250 µg/disc (Aeromonas hydrophila [10])?
**A.** 10.1 mm

**Q.** What about the zone of inhibition at 250 µg/disc (Candida albicans) of the same compound?
**A.** 17.2 mm

**Q.** What about the zone of inhibition at 250 µg/disc (Escherichia coli [11]) of the same compound?
**A.** 17.3 mm

**Q.** What about the zone of inhibition at 250 µg/disc (Staphylococcus aureus [12]) of the same compound?
**A.** 10.8 mm

**Q.** What about the MIC (Bacillus cereus [13]) of the same compound?
**A.** 6.25 µg/mL (≈ 31.1 µM)

**Q.** And the MIC (Pseudomonas aeruginosa [14])?
**A.** 12.5 µg/mL (≈ 62.1 µM)

**Q.** And the MIC (Escherichia coli [15])?
**A.** 25 µg/mL (≈ 124 µM)

**Q.** And the MIC (Clostridium perfringens [16])?
**A.** 50 µg/mL (≈ 248 µM)

**Q.** What about the MIC (Enterococcus faecalis [17]) of the same compound?
**A.** 6.25 µg/mL (≈ 31.1 µM)

**Q.** What about the zone of inhibition at 250 µg/disc (Talaromyces funiculosus) of the same compound?
**A.** 17.6 mm
